Calls of active or inactive are those of the source. No cut-off for these calls is given here.

Assay type in all cases: cell-based
Test [1] addresses Histone deacetylase (Homo sapiens) (UniProt Q13547+O15379+Q9UBN7+Q92769+Q9UQL6+Q8WUI4+Q9BY41+Q96DB2+P56524+Q9UKV0+Q969S8). As to the kind of experiment: Inhibition of HDAC in human MCF7 cells assessed as increase in acetylated H3 levels at 2 uM after 12 hrs by immunoblotting analysis. In general terms: Immunoblotting shows a protein as a band on a membrane.
The target in test [2] is T1, Protein cereblon/Protein deacetylase HDAC6 (Homo sapiens, UniProt Q9UBN7+Q96SW2). As to the kind of experiment: Induction of CRBN ubiquitin ligase-mediated HDAC6 degradation in human MCF7 cells assessed as decrease in HDAC6 levels at 5 uM after 12 hrs by immunoblotting analysis. Summed up:
(§1)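 MCF-7 cells exposed to bifunctional degraders at 5 µM for 12 h. Whole-cell lysate run on SDS-PAGE and immunoblotted for HDAC1, HDAC2, HDAC4 and HDAC6.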
Target sequence in this assay (Q96SW2 whole entry, looked up): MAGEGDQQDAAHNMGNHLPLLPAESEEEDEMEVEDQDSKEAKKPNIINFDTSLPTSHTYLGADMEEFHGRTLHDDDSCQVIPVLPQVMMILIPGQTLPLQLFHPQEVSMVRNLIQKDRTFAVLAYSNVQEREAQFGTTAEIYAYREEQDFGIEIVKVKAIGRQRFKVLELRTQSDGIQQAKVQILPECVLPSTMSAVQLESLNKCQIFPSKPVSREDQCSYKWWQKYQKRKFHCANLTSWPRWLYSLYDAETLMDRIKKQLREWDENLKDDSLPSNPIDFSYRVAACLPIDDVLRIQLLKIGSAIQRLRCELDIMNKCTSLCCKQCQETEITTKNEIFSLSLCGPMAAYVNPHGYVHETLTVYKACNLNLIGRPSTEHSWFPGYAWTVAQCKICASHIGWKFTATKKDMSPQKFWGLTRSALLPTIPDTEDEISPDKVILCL
Target sequence in this assay (Q9UBN7 whole entry, looked up): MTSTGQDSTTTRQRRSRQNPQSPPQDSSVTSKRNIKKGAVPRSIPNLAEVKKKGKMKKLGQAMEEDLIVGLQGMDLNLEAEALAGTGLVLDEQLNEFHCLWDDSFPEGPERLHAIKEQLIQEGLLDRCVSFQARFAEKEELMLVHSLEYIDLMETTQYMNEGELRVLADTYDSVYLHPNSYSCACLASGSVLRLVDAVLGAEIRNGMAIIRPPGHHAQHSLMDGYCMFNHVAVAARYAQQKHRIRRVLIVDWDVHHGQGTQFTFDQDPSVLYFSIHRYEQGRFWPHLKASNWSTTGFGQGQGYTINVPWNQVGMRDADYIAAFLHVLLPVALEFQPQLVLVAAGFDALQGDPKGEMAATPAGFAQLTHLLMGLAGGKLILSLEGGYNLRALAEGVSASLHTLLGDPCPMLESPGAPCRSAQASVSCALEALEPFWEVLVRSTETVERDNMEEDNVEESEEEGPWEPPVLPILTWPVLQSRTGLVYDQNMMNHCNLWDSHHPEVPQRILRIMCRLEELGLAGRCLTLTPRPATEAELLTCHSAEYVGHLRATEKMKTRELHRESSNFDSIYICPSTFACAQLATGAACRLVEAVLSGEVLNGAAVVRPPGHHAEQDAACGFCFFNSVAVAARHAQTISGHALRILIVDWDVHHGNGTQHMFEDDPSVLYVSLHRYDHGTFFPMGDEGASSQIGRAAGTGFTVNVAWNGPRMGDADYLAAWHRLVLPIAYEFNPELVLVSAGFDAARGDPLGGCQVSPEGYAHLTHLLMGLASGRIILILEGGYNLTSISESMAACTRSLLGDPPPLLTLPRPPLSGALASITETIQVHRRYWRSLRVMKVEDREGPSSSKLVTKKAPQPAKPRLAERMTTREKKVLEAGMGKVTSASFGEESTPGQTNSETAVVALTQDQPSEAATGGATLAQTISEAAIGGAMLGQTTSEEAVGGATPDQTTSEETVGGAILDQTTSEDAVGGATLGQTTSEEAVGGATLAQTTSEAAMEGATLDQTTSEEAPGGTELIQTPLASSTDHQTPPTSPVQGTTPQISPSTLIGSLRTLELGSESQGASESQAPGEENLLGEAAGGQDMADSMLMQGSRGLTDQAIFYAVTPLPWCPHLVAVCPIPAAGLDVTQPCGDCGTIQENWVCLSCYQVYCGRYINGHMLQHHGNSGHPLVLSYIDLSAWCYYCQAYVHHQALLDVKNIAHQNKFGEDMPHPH

For test [3], the target named is T2, Protein cereblon/Histone deacetylase 1 (Homo sapiens) (UniProt Q13547+Q96SW2). Nature of the test: Induction of CRBN ubiquitin ligase-mediated HDAC1 degradation in human MCF7 cells assessed as decrease in HDAC1 levels at 5 uM after 12 hrs by immunoblotting analysis. Summed up: as §1
T2 sequence (Q13547 whole entry, looked up): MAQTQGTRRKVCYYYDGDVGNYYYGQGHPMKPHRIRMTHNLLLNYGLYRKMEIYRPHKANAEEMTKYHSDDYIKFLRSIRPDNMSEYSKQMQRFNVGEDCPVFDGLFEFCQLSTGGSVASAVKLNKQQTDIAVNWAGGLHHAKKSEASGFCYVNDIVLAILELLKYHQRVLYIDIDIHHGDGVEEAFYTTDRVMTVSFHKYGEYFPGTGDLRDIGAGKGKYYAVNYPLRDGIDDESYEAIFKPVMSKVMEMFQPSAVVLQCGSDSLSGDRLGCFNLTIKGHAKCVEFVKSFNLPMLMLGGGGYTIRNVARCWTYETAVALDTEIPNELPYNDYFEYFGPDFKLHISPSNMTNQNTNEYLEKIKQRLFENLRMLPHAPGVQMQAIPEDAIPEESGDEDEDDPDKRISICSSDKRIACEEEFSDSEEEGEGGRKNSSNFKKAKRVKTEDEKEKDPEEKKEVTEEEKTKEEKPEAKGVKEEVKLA
T2 sequence (Q96SW2 whole entry, looked up): as the sequence (Q96SW2 whole entry, looked up) above
The target in test [4] is T3, Protein cereblon/Histone deacetylase 2 (Homo sapiens) (UniProt Q92769+Q96SW2). As to the kind of experiment: Induction of CRBN ubiquitin ligase-mediated HDAC2 degradation in human MCF7 cells assessed as decrease in HDAC2 levels at 5 uM after 12 hrs by immunoblotting analysis. Summed up: as §1
T3 sequence (Q92769 whole entry, looked up): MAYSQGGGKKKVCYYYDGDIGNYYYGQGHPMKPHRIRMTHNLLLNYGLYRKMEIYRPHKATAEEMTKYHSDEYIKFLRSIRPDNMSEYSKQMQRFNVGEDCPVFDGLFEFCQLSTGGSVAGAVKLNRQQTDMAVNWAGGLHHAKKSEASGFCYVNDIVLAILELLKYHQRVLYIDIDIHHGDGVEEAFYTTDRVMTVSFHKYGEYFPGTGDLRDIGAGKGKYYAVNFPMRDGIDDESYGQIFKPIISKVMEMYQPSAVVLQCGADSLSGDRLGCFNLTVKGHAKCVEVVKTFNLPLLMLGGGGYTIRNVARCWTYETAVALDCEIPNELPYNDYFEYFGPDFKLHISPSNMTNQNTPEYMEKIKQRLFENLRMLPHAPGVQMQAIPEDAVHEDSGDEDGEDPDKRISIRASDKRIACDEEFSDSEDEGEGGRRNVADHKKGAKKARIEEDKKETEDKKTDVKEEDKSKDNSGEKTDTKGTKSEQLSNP
T3 sequence (Q96SW2 whole entry, looked up): as the sequence (Q96SW2 whole entry, looked up) above
The target in test [5] is Protein cereblon/Histone deacetylase 4 (Homo sapiens) (UniProt P56524+Q96SW2). As to the kind of experiment: Induction of CRBN ubiquitin ligase-mediated HDAC4 degradation in human MCF7 cells assessed as decrease in HDAC4 levels at 5 uM after 12 hrs by immunoblotting analysis. A digest of the protocol:
as §1

Test [6] deals with T1, Protein cereblon/Protein deacetylase HDAC6. Nature of the test: Induction of CRBN ubiquitin ligase-mediated HDAC6 degradation in human MCF7 cells assessed as decrease in HDAC6 levels after 12 hrs by immunoblotting analysis. Summed up:
(§2)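 MCF-7 cells treated for 12 h across a range of 5 nM to 10 µM. Whole-cell lysate immunoblotted for HDAC6 and acetylated α-tubulin. Band intensities quantified by densitometry and curve-fitted to derive half-maximal degradation.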

For test [7] the target is unchanged. As to the kind of experiment: Induction of CRBN ubiquitin ligase-mediated HDAC6 degradation in human MCF7 cells assessed as increase in acetylated alpha-tubulin levels at 1.1 to 10 uM after 12 hrs by immunoblotting analysis. A digest of the protocol:
as §2
Target sequence in this assay (Q96SW2 whole entry, looked up): as above
Target sequence in this assay (Q9UBN7 whole entry, looked up): as the sequence (Q9UBN7 whole entry, looked up) above

The target is the same in test [8]. As to the kind of experiment: Induction of CRBN ubiquitin ligase-mediated HDAC6 degradation in human MCF7 cells assessed as increase in acetylated alpha-tubulin levels at 2 uM after 2 hrs by immunoblotting analysis. A digest of the protocol: (§3)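 Time course in MCF-7 cells: 2 µM degrader or DMSO vehicle for 0–8 h. Whole-cell lysate immunoblotted for HDAC6 and acetylated α-tubulin.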
Target sequence in this assay (Q96SW2 whole entry, looked up): as the sequence (Q96SW2 whole entry, looked up) above
Target sequence in this assay (Q9UBN7 whole entry, looked up): as the sequence (Q9UBN7 whole entry, looked up) above

For test [9] the target is unchanged. Nature of the test: Induction of CRBN ubiquitin ligase-mediated HDAC6 degradation in human MCF7 cells assessed as decrease in HDAC6 levels at 2 uM after 2 hrs by immunoblotting analysis. Summed up:
as §3
Target sequence in this assay (Q96SW2 whole entry, looked up): as the sequence (Q96SW2 whole entry, looked up) above
Target sequence in this assay (Q9UBN7 whole entry, looked up): as the sequence (Q9UBN7 whole entry, looked up) above

Test [10] shares this target. Nature of the test: Induction of CRBN ubiquitin ligase-mediated HDAC6 degradation in human MCF7 cells assessed as decrease in HDAC6 levels at 2 uM preincubated for 1 hr with proteosome-inhibitor MG132 followed by compound addition for 12 hrs by immunoblotting analysis. Summed up: (§4)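 MCF-7 cells pre-treated 1 h with 5 µM MG132, 5 µM pomalidomide or DMSO vehicle, then given 2 µM degrader or vehicle for 12 h. Whole-cell lysate immunoblotted for HDAC6 and acetylated α-tubulin.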
Target sequence in this assay (Q96SW2 whole entry, looked up): as the sequence (Q96SW2 whole entry, looked up) above
Target sequence in this assay (Q9UBN7 whole entry, looked up): as the sequence (Q9UBN7 whole entry, looked up) above

Test [11] shares this target. As to the kind of experiment: Induction of CRBN ubiquitin ligase-mediated HDAC6 degradation in human MCF7 cells assessed as decrease in HDAC6 levels at 2 uM preincubated for 1 hr with CRBN ligand pomalidomide followed by compound addition for 12 hrs by immunoblotting analysis. A digest of the protocol:
as §4
Target sequence in this assay (Q96SW2 whole entry, looked up): as the sequence (Q96SW2 whole entry, looked up) above
Target sequence in this assay (Q9UBN7 whole entry, looked up): as the sequence (Q9UBN7 whole entry, looked up) above

Test [12] shares this target. Nature of the test: Induction of CRBN ubiquitin ligase-mediated HDAC6 degradation in human MCF7 cells assessed as increase in acetylated alpha-tubulin levels at 2 uM preincubated for 1 hr with proteosome-inhibitor MG132 followed by compound addition for 12 hrs by immunoblotting analysis. Summed up: as §4
For test [13] the target is unchanged. Nature of the test: Induction of CRBN ubiquitin ligase-mediated HDAC6 degradation in human MCF7 cells assessed as increase in acetylated alpha-tubulin levels at 2 uM at 2 uM preincubated for 1 hr with CRBN ligand pomalidomide followed by compound addition for 12 hrs by immunoblotting analysis. A digest of the protocol: as §4
The target is the same in test [14]. Nature of the test: Induction of CRBN ubiquitin ligase-mediated HDAC6 degradation in human MCF7 cells assessed as decrease in HDAC6 levels at 2 uM preincubated for 1 hr with 1 uM pan-HDAC inhibitor N-hydroxy-8-(2-(4-methoxybenzylidene)hydrazinyl)-8-oxooctanamide followed by compound addition for 12 hrs by immunoblotting analysis. A digest of the protocol: (§5)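 MCF-7 cells pre-treated 1 h with pan-HDAC inhibitor (1 µM or 100 nM) or DMSO vehicle, then given 2 µM degrader or vehicle for 12 h. Whole-cell lysate immunoblotted for HDAC6 and acetylated α-tubulin.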

Test [15] shares this target. Nature of the test: Induction of CRBN ubiquitin ligase-mediated HDAC6 degradation in human MCF7 cells assessed as decrease in HDAC6 levels at 2 uM preincubated for 1 hr with 100 nM pan-HDAC inhibitor N-hydroxy-8-(2-(4-methoxybenzylidene)hydrazinyl)-8-oxooctanamide followed by compound addition for 12 hrs by immunoblotting analysis. A digest of the protocol:
as §5

Test [16] shares this target. Nature of the test: Induction of CRBN ubiquitin ligase-mediated HDAC6 degradation in human MCF7 cells assessed as increase in acetylated alpha-tubulin levels at 2 uM preincubated for 1 hr with 100 nM pan-HDAC inhibitor N-hydroxy-8-(2-(4-methoxybenzylidene)hydrazinyl)-8-oxooctanamide followed by compound addition for 12 hrs by immunoblotting analysis. A digest of the protocol: as §5

The target in test [17] is T2, Protein cereblon/Histone deacetylase 1 (Homo sapiens). As to the kind of experiment: Induction of CRBN ubiquitin ligase-mediated HDAC1 degradation in human MCF7 cells assessed as increase in acetylated H3 levels at 2 uM after 12 hrs by immunoblotting analysis.
In test [18] the target is T1, Protein cereblon/Protein deacetylase HDAC6. As to the kind of experiment: Induction of CRBN ubiquitin ligase-mediated HDAC6 degradation in human MM1S cells assessed as decrease in HDAC6 levels at =>80 nM after 6 hrs by immunoblotting analysis. A digest of the protocol:
(§6)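 MM.1S cells treated for 6 h at a range of concentrations. Whole-cell lysate immunoblotted for HDAC6 and acetylated α-tubulin.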

For test [19] the target is unchanged. Nature of the test: Induction of CRBN ubiquitin ligase-mediated HDAC6 degradation in human MM1S cells assessed as increase in acetylated alpha-tubulin levels at =>80 nM after 6 hrs by immunoblotting analysis. Summed up: as §6
Test [20] concerns the target T3, Protein cereblon/Histone deacetylase 2 (Homo sapiens). Nature of the test: Induction of CRBN ubiquitin ligase-mediated HDAC2 degradation in human MCF7 cells assessed as increase in acetylated H3 levels at 2 uM after 12 hrs by immunoblotting analysis.

Chain of Protein cereblon/Histone deacetylase 4 (Homo sapiens) (P56524 whole entry, looked up): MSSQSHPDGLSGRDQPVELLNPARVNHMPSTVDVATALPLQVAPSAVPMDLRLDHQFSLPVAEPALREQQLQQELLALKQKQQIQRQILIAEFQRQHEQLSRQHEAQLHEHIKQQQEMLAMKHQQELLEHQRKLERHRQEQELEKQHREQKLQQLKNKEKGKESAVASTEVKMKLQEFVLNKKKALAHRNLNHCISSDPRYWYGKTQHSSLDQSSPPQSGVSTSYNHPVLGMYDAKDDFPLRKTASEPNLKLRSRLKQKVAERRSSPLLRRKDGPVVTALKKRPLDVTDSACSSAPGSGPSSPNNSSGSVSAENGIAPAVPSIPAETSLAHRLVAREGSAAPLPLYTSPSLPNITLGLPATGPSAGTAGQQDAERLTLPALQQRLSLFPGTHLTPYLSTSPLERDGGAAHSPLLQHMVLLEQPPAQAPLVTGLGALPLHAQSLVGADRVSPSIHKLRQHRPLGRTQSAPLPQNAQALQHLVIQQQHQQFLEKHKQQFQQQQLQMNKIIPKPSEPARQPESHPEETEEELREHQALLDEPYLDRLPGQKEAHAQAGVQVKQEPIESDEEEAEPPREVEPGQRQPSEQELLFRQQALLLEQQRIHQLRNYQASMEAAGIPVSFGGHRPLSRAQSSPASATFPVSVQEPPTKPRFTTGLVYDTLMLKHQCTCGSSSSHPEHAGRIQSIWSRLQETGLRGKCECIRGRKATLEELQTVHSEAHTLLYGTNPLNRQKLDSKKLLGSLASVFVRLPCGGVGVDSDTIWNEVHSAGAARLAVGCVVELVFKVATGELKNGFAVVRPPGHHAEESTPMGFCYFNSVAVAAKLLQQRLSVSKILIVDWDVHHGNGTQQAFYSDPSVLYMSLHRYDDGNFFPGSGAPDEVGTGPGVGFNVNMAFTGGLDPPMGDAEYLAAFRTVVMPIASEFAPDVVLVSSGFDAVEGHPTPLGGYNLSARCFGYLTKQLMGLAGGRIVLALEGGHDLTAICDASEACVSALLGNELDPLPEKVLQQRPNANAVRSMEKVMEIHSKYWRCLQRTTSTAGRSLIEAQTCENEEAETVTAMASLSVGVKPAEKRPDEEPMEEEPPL
Chain of Protein cereblon/Histone deacetylase 4 (Homo sapiens) (Q96SW2 whole entry, looked up): as the sequence (Q96SW2 whole entry, looked up) above

Regarding `COc1ccc(/C=N/NC(=O)CCCCCCC(=O)NO)cc1`, the inhibition result in test [1] was “Active”.
`O=C(CCCCCCC(=O)N/N=C/c1ccc(OCCOCCOCCOCCn2cc(CNc3cccc4c3C(=O)N(C3CCC(=O)NC3=O)C4=O)nn2)cc1)NO` (centres undefined): the result in [2] was Active. Also, the result in [3], in test [4] and in [5] was inactive.
Regarding `O=C(CCCCCCC(=O)N/N=C/c1ccc(OCCOCCn2cc(CNc3cccc4c3C(=O)N(C3CCC(=O)NC3=O)C4=O)nn2)cc1)NO` (centres undefined), in test [2], the result was Active. The outcome in test [3], in test [4] and in test [5] was inactive.
Take `O=C(CCCCCCC(=O)N/N=C/c1ccc(OCCn2cc(CNc3cccc4c3C(=O)N(C3CCC(=O)NC3=O)C4=O)nn2)cc1)NO` (centres undefined): the outcome in test [2] was Active. Besides, the result in [3], in test [4] and in test [5] was inactive.
The DC50 is the midpoint of the concentration-degradation curve. Usually Emax stands for the greatest response seen or fitted, relative to the assay's reference. On to `O=C(CCCCCCC(=O)N/N=C/c1ccc(OCCOCCOCCn2cc(CNc3cccc4c3C(=O)N(C3CCC(=O)NC3=O)C4=O)nn2)cc1)NO` (centres undefined), for which the outcome in test [2], in test [7], in test [8], in test [9], in test [15] and in test [16] was Active. Moreover, the result in test [17], in [18], in [19] and in test [20] was Active. In addition, the result in test [3], in test [4], in [5], in test [10], in test [11] and in test [12] was inactive. Moreover, the result in [13] and in test [14] was inactive. Further, the Activity entry in test [6] was “Dose-dependent effect”. Also, the DC50 in test [6] stood at 34 nM. Also, in [6], the Emax is 70.5%.

(Values after ChEMBL document CHEMBL4118247, “Development of the first small molecule histone deacetylase 6 (HDAC6) degraders” (Bioorg Med Chem Lett, 2018).)
